From PubChem BioAssay
Results filed as inconclusive are left out.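 Rule for the calls, unless noted: active = cell viability at or below a set limit in both duplicate runs, the limit being the all-compound median minus 4 SD (cut at about 23% in these data, passing the limit was not always enough); inconclusive = no clear call, values can overlap the other calls; inactive = the rest.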

How the values were obtained:
[1] = OD615 S. cerevisiae growth inhibition, permissive medium, pilot counter-assay, permissive growth control for S. cerevisiae lifespan shortening project (AID 705;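 active = growth inhibition above 25% in both replicates, a cutoff set 3 SD above the mean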); details: OD615, 24 h, at 10 µM, active compounds read high
Method in brief: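 assay system = Saccharomyces cerevisiae strain carrying genetically modified DeaD replicative-lifespan system | technique = absorbance (optical density) at 615 nm | buffer or medium = permissive raffinose/galactose medium | timing = cells pre-grown 4 h, then 24 h compound exposure, 30 °C humidified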

[2] = Restrictive medium S. cerevisiae growth inhibition, OD615, pilot screen of yeast lifespan reduction project, restrictive growth control (AID 706;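 active = growth inhibition above a set limit, 3 SD over mean compound inhibition, in both replicates, cut at about 43% in these data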;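 note: modified DeaD lifespan yeast strain shifted to restrictive glucose medium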); details: OD615, 48 h, at 10 µM, active compounds read high
Method in brief: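 System: modified S. cerevisiae. Buffer or medium: CSMM-D glucose medium. Incubation: 4 h pre-growth plus 48 h compound exposure, 30 °C. Detection: absorbance (optical density) measured at 615 nm.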

[3] = viability gain of MRP-1-high H69AR cells under doxorubicin, pilot screen, MRP-1 activator project, CellTiter-Glo, duplicate (AID 807;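 active = viability increase at or above a cutoff of the median across tested compounds plus 3 SD, cut at about 8.5% in these data, passing the limit was not always enough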;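 note: compound pretreatment 18-22 h then 72 h combined with doxorubicin; 0% = doxorubicin alone and 100% = vehicle without doxorubicin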); details: H69AR viability with doxorubicin, CellTiter-Glo luminescence; at 10 µM; active compounds read high
[4] = growth suppression of beta-catenin knockout HCT116, pilot screen, human colon tumor cells (AID 823); details: CellTiter-Glo, 60 h, at 10 µM, active compounds read low;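 note: 0% = wells killed by 20 µM Hyamine and 100% = untreated DMSO cell wells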
[5] = growth suppression of PTEN-deleted HCT116, pilot screen, cell-based, HCT116 clonal line, CellTiter-Glo (AID 824;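 active = viability at or below 27.92% in each of two runs, the all-compound median minus 4 SD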;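 note: 0% = 20 µM Hyamine control and 100% = vehicle cell control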); details: 60 h, at 10 µM, active compounds read low
[6] = inhibitors of the yeast RAM network, pilot screen, dse1pr::URA3 reporter, 5-FOA selection (AID 869;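 active = inhibition over a set limit, the all-compound mean plus 3 SD, in both replicate runs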;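 note: 0% = DMSO wells with no growth and 100% = 10 µM 1-NA-PP1 with full growth; RAM network block rescues cells from 5-FOA so hits raise OD615 growth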); details: S. cerevisiae dse1pr::URA3 5-FOA growth, OD615, 2 d; at 10 µM; active compounds read high; strain carries analog-sensitive mutant Cbk1 kinase
[7] = RAM signaling pathway blockade in yeast – S. cerevisiae, Pdr1DBD-CYC8 efflux-inhibited sensitized strain, primary screen (AID 1298;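 active = RAM network inhibition above 8.4% in each of two replicates, 3 SD over the compound average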;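 note: 0% = DMSO untreated cells without growth and 100% = 10 µM 1-NA-PP1 full growth; higher means more yeast growth rescued from 5-FOA killing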); details: S. cerevisiae cbk1-as DSE1-URA3 strain, 5-FOA growth OD615, 2 d; at 50 µM; active compounds read high

COc1cccc(-c2nc(CS(=O)CC(=O)NCc3ccc4c(c3)OCO4)c(C)o2)c1 (configuration not stated)
inactive: growth inhibition [1] -3.78% | growth inhibition [2] 14.7% | viability increase [3] 0.74% | viability [4] 97.2% | viability [5] 101% | inhibition [6] 3% | RAM network inhibition [7] 4.76%

O=C(C1CCN(S(=O)(=O)c2cccc3cccnc23)CC1)N1CCN(c2ccccc2)CC1
inactive: growth inhibition [1] 1.1% | growth inhibition [2] 16.9% | viability increase [3] -3.27% | viability [4] 87.7% | viability [5] 83.8% | inhibition [6] 1.76% | RAM network inhibition [7] 6.12%

Brc1[nH]nc2ccccc12
inactive: growth inhibition [1] -1.23% | growth inhibition [2] 5.22% | viability increase [3] -3.24% | viability [4] 96.7% | viability [5] 94.9% | inhibition [6] 0.28% | RAM network inhibition [7] 0.05%

CC(C)CN(CC(C)C)c1nnc(N)s1
inactive: growth inhibition [1] 3.15% | growth inhibition [2] 2.1% | viability increase [3] 1.25% | viability [4] 103% | viability [5] 99.5% | inhibition [6] 0.56% | RAM network inhibition [7] 1.13%

CCN(CC)CCN1C(=O)C2C3c4ccccc4C(c4ccccc43)C2C1=O (configuration not stated)
inactive: growth inhibition [1] -2.27% | growth inhibition [2] -2.01% | viability increase [3] -2.46% | viability [4] 96.5% | viability [5] 95.4% | inhibition [6] 0.035% | RAM network inhibition [7] 1.71%

Cc1nn(Cc2ccccc2)c(N)c1C#N
inactive: growth inhibition [1] -2.69% | growth inhibition [2] 1.22% | viability increase [3] 0.68% | viability [4] 107% | viability [5] 98.3% | inhibition [6] 1.58% | RAM network inhibition [7] 5.62%

CCOC(=O)Cc1nnc(NC(=O)CSc2nncn2C)s1
inactive: growth inhibition [1] -1.1% | growth inhibition [2] 7.44% | viability increase [3] -0.06% | viability [4] 98.5% | viability [5] 94.5% | inhibition [6] 1.5% | RAM network inhibition [7] 2.87%

O=C(c1ccc(CS(=O)(=O)c2ccc(Br)cc2)o1)N1CCN(c2ncccn2)CC1
inactive: growth inhibition [1] -4.05% | growth inhibition [2] -7.28% | viability increase [3] -4.3% | viability [4] 86.2% | viability [5] 96% | inhibition [6] 1.94% | RAM network inhibition [7] 3.64%

CC(Cc1ccccc1)N/C=C1/CC(=O)NC1=O (configuration not stated)
inactive: growth inhibition [1] -8.61% | growth inhibition [2] 0.51% | viability increase [3] -1.53% | viability [4] 97% | viability [5] 97% | inhibition [6] 1.42% | RAM network inhibition [7] 2.56%

Cc1ccc(O)c(NC(=O)CCC2CCCCC2)c1
inactive: growth inhibition [1] -1.6% | growth inhibition [2] 1.04% | viability increase [3] -3.63% | viability [4] 89.4% | viability [5] 84.5% | inhibition [6] 4.25% | RAM network inhibition [7] 4.08%

Cc1cccc(-n2c(Cc3cc(=O)[nH]c(=O)[nH]3)nnc2SC(C)C)c1
inactive: growth inhibition [1] -8.09% | growth inhibition [2] -1.15% | viability increase [3] -1.84% | viability [4] 101% | viability [5] 97.7% | inhibition [6] 1.72% | RAM network inhibition [7] 3.87%

COc1ccc(NC(=O)N(CCCN2CCOCC2)Cc2cccnc2)c(OC)c1
inactive: growth inhibition [1] -7.71% | growth inhibition [2] -3.92% | viability increase [3] -1.79% | viability [4] 100% | viability [5] 103% | inhibition [6] 1.03% | RAM network inhibition [7] 1.81%

COc1cccc(-c2nc(CS(=O)CC(=O)NC3CC3)c(C)o2)c1 (configuration not stated)
inactive: growth inhibition [1] 1.62% | growth inhibition [2] 14.2% | viability increase [3] -2.91% | viability [4] 101% | viability [5] 101% | inhibition [6] 0.52% | RAM network inhibition [7] 0.14%

CCOc1ccc(C2N(c3ccc(OC)cc3)C(=O)C3CCCN32)cc1OC (configuration not stated)
inactive: growth inhibition [1] -1.7% | growth inhibition [2] -0.11% | viability increase [3] -2.39% | viability [4] 98.7% | viability [5] 101% | inhibition [6] 1.57% | RAM network inhibition [7] 3%

COc1ccc(OCC(=O)OCCN2C(=O)c3ccccc3C2=O)cc1
inactive: growth inhibition [1] 3.16% | growth inhibition [2] -3.81% | viability increase [3] -0.31% | viability [4] 101% | viability [5] 106% | inhibition [6] 0.97% | RAM network inhibition [7] 8.21%

Cc1ccc2cc(CCNC(=O)C(C)(C)C)c(=O)[nH]c2c1
inactive: growth inhibition [1] -5.49% | growth inhibition [2] -13.2% | viability increase [3] 0.4% | viability [4] 105% | viability [5] 97.5% | inhibition [6] 0.125% | RAM network inhibition [7] 3.53%

COc1ccc(C2CC(c3ccc(F)cc3)Nc3nc(N)nn32)cc1 (configuration not stated)
inactive: growth inhibition [1] -3.94% | growth inhibition [2] 11.2% | viability increase [3] 0.02% | viability [4] 98.1% | viability [5] 94.4% | inhibition [6] 1% | RAM network inhibition [7] 6.59%

O=C(CNS(=O)(=O)c1cccc2nsnc12)NCc1ccc(Cl)cc1
inactive: growth inhibition [1] -2.9% | growth inhibition [2] -2.34% | viability increase [3] -4.44% | viability [4] 88% | viability [5] 91.5% | inhibition [6] 0.415% | RAM network inhibition [7] 4.28%

COc1ccc(N(CC(=O)N2CCN(c3ccccc3)CC2)S(=O)(=O)c2c(C)noc2C)cc1
inactive: growth inhibition [1] -9.29% | growth inhibition [2] -0.83% | viability increase [3] -4.48% | viability [4] 93.7% | viability [5] 85.6% | inhibition [6] 0.315% | RAM network inhibition [7] 3.7%

O=C(NCc1ccc2c(c1)OCO2)C1CCC(CNc2c(N3CCCC3)c(=O)c2=O)CC1 (configuration not stated)
inactive: growth inhibition [1] -5.55% | growth inhibition [2] -7.12% | viability increase [3] -1.29% | viability [4] 104% | viability [5] 102% | inhibition [6] 3.97% | RAM network inhibition [7] 1.53%

COc1ccc(C(=O)Nc2cc3c(cc2C#N)OCO3)cc1S(=O)(=O)N1CCN(C)CC1
inactive: growth inhibition [1] -18.3% | growth inhibition [2] -21.2% | viability increase [3] 1.53% | viability [4] 100% | viability [5] 101% | inhibition [6] 0.975% | RAM network inhibition [7] 5.27%

O=C(CSc1nnc(COc2ccccc2)o1)Nc1nccs1
inactive: growth inhibition [1] 6.56% | growth inhibition [2] 4.11% | viability increase [3] -2.31% | viability [4] 95.6% | viability [5] 96.4% | inhibition [6] 1.78% | RAM network inhibition [7] 3.24%

c1cc(-c2nnc3n2CCC3)[nH]n1
inactive: growth inhibition [1] 1.95% | growth inhibition [2] -0.075% | viability increase [3] -2.22% | viability [4] 95.9% | viability [5] 104% | inhibition [6] 1.51% | RAM network inhibition [7] 2.34%

Cn1c(=O)oc2cc(S(=O)(=O)NCCN3CCN(c4ccccc4F)CC3)ccc21
inactive: growth inhibition [1] -14.7% | growth inhibition [2] 0.235% | viability increase [3] -2.88% | viability [4] 100% | viability [5] 88.8% | inhibition [6] 0.835% | RAM network inhibition [7] 1.48%

CC1(C)CC(=O)c2cc(C(=O)N3CCN(CCO)CC3)c(=O)n(-c3ccc(Cl)cc3)c2C1
inactive: growth inhibition [1] -6.56% | growth inhibition [2] -25.4% | viability increase [3] -0.93% | viability [4] 103% | viability [5] 100% | inhibition [6] 1.81% | RAM network inhibition [7] 3.06%

Cc1ccc(CNC(=O)C2CCCN(c3nc4ccccc4o3)C2)cc1 (configuration not stated)
inactive: growth inhibition [1] -20.4% | growth inhibition [2] -13.5% | viability increase [3] 1.29% | viability [4] 101% | viability [5] 98.9% | inhibition [6] 0.85% | RAM network inhibition [7] 5.43%

O=C(OCCOCCN=C1NS(=O)(=O)c2ccccc21)C1CC(=O)N(c2ccccc2)C1 (configuration not stated)
inactive: growth inhibition [1] 4.05% | growth inhibition [2] 5.13% | viability increase [3] -1.16% | viability [4] 100% | viability [5] 87.3% | inhibition [6] 2.11% | RAM network inhibition [7] 1.23%

COCCCNc1oc(-c2ccccc2F)nc1C#N
inactive: growth inhibition [1] -13.2% | growth inhibition [2] -15.9% | viability increase [3] 2.02% | viability [4] 105% | viability [5] 97.2% | inhibition [6] -0.74% | RAM network inhibition [7] 0.89%

COc1ccc(S(=O)(=O)Cc2ccc(C(=O)NCc3ccco3)o2)cc1
inactive: growth inhibition [1] -3.02% | growth inhibition [2] -11.6% | viability increase [3] -4.28% | viability [4] 104% | viability [5] 97.4% | inhibition [6] 0.88% | RAM network inhibition [7] 0.47%

Cc1ccc(S(=O)(=O)CNC(=O)c2ccccc2)cc1
inactive: growth inhibition [1] -4.27% | growth inhibition [2] 3.26% | viability increase [3] 1.64% | viability [4] 97.8% | viability [5] 96.8% | inhibition [6] 1.57% | RAM network inhibition [7] 0.51%

CCCc1cc(C(=O)Nc2ccc(C)cc2)no1
inactive: growth inhibition [1] -3.58% | growth inhibition [2] -5.4% | viability increase [3] -0.63% | viability [4] 101% | viability [5] 97.6% | inhibition [6] 1.32% | RAM network inhibition [7] 1.86%

O=C(Cn1cnc2c(nnn2-c2cccc(Cl)c2)c1=O)N1CCOCC1
inactive: growth inhibition [1] -0.49% | growth inhibition [2] -4.46% | viability increase [3] -0.35% | viability [4] 92.5% | viability [5] 96.4% | inhibition [6] 1.79% | RAM network inhibition [7] 1.56%

COc1ccc(C)cc1NC(=O)Cn1cnc2sc(C)c(S(=O)(=O)N3CCOCC3)c2c1=O
inactive: growth inhibition [1] 4.46% | growth inhibition [2] 4.67% | viability increase [3] -1.23% | viability [4] 102% | viability [5] 99.3% | inhibition [6] 2.75% | RAM network inhibition [7] 9.74%

COc1cc(CCC(=O)N2CCN(c3ccc(N4CCOCC4)nn3)CC2)cc(OC)c1OC
inactive: growth inhibition [1] 7.64% | growth inhibition [2] 14.6% | viability increase [3] -1.86% | viability [4] 106% | viability [5] 112% | inhibition [6] 0.43% | RAM network inhibition [7] 4.7%

CCCn1cc(S(=O)(=O)CC(=O)Nc2ccc(OC)cc2OC)c2ccccc21
inactive: growth inhibition [1] -7.84% | growth inhibition [2] 6.44% | viability increase [3] -1.59% | viability [4] 97.9% | viability [5] 96.4% | inhibition [6] 2.81% | RAM network inhibition [7] -0.12%

CCN1C(=O)c2ccccc2S(=O)c2ccc(C(=O)N3CCCC3)cc21 (configuration not stated)
inactive: growth inhibition [1] -3.58% | growth inhibition [2] 3.54% | viability increase [3] -1.58% | viability [4] 93.3% | viability [5] 88.9% | inhibition [6] 1.16% | RAM network inhibition [7] -1.72%
